Columns and labels:
Format in all cases: functional
Rattus norvegicus [1] = experiment: Antihyperlipidemic activity in Charles Foster rat assessed as reduction of triton WR-1339-induced plasma total cholesterol level at 100 mg/kg, po after 18 hrs; set-up: scale not given: the % may be the effect or the level left
Method in brief: (§1)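 Male Charles Foster rats (100–150 g), six per group. Triton WR-1339 400 mg/kg ip with simultaneous oral dosing at 100 mg/kg, given as a gum acacia (0.2% w/v) suspension in water. Diet was withdrawn. Vehicle went to the control and triton groups. At 18 h, under thiopentone anaesthesia, retro-orbital blood was taken into EDTA and spun at 4 °C. Plasma diluted 1:3 in saline. TC, TG and PL measured by enzymatic kits. Mean SD.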

Rattus norvegicus [2] = experiment: Antihyperlipidemic activity in Charles Foster rat assessed as reduction of triton WR-1339-induced plasma triglyceride level at 100 mg/kg, po after 18 hrs; set-up: scale not given: the % may be the effect or the level left; method in brief: as §1
Rattus norvegicus [3] = experiment: Antihyperlipidemic activity in Charles Foster rat assessed as reduction of triton WR-1339-induced plasma phospholipid level at 100 mg/kg, po after 18 hrs; set-up: scale not given: the % may be the effect or the level left; method in brief: as §1
Rattus norvegicus [4] = experiment: Antihyperlipidemic activity in Charles Foster rat assessed as reduction of triton WR-1339-induced plasma protein level at 100 mg/kg, po after 18 hrs; set-up: scale not given: the % may be the effect or the level left
Rattus norvegicus [5] = experiment: Antihyperlipidemic activity in Charles Foster rat assessed as reduction of triton WR-1339-induced plasma post heparin lipolytic activity assessed per mL of plasma at 100 mg/kg, po after 18 hrs; set-up: scale not given: the % may be the effect or the level left
Method in brief: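 Male Charles Foster rats (100–150 g), six per group. Triton WR-1339 400 mg/kg ip together with an oral 100 mg/kg dose in gum acacia suspension. Diet was withdrawn and vehicle controls were included. At 18 h, EDTA plasma was taken from retro-orbital blood. Post-heparin lipolytic activity was measured spectrophotometrically as nmol free fatty acid formed/h/ml plasma. Mean SD.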

[6] = Antioxidant activity assessed as xanthine-xanthine oxidase generated superoxide anion scavenging at 100 mg/ml after 30 mins by NBT reduction assay
Method in brief: (§2)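 Enzymic superoxide generation with xanthine, xanthine oxidase (0.04 U) and nitroblue tetrazolium in 100 mM phosphate buffer pH 8.2, with or without sample. Incubated at 37 °C for 30 min, then stopped with glacial acetic acid. Formazan read at 560 nm. Percent inhibition calculated using ε 7.2 × 10³ M/cm.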

[7] = Antioxidant activity assessed as xanthine-xanthine oxidase generated superoxide anion scavenging at 200 mg/ml after 30 mins by NBT reduction assay; method in brief: as §2
[8] = Antioxidant activity assessed as hydroxyl radical scavenging activity by measuring malondialdehyde formation at 100 mg/ml after 90 mins by thiobarbituric acid method
Method in brief: (§3)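 Non-enzymic hydroxyl radical generation: deoxyribose 2.8 mM, FeSO4 2 mM, sodium ascorbate 2.0 mM and H2O2 2.8 mM in 50 mM KH2PO4 pH 7.4, with or without sample. Incubated at 37 °C for 90 min alongside reference samples and reagent blanks. MDA measured spectrophotometrically by the thiobarbituric acid method.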

[9] = Antioxidant activity assessed as hydroxyl radical scavenging activity by measuring malondialdehyde formation at 200 mg/ml after 90 mins by thiobarbituric acid method; method in brief: as §3
[10] = Antioxidant activity against microsomal lipid peroxidation assessed as malondialdehyde formation at 100 mg/ml after 90 mins by thiobarbituric acid method
[11] = Antioxidant activity against microsomal lipid peroxidation assessed as malondialdehyde formation at 200 mg/ml after 90 mins by thiobarbituric acid method

Work on `Cc1ccc(C(O)CNC(=O)Cc2cccnc2)cc1` (racemic) yielded an Activity (Rattus norvegicus [1]) of 23%, an Activity (Rattus norvegicus [2]) of 25% and an Activity (Rattus norvegicus [3]) of 22%. It also gave an Activity (Rattus norvegicus [4]) of 23%, an Activity (Rattus norvegicus [5]) of 19% and an Activity [6] of 17%. The Activity [7] was 31%, the Activity [8] was 17% and the Activity [9] was 29%. It also gave an Activity [10] of 22% and an Activity [11] of 29%.

`Cc1ccc(C)c(OCCCC(C)(C)C(=O)O)c1` [GEMFIBROZIL] showed an Activity (Rattus norvegicus [1]) of 33%, an Activity (Rattus norvegicus [2]) of 31% and an Activity (Rattus norvegicus [3]) of 36%. The Activity (Rattus norvegicus [4]) was 31% and the Activity (Rattus norvegicus [5]) was 23%.

In the case of `COc1cc(/C=C/C(=O)NCC(O)c2ccc(C)cc2)ccc1O` (mixture of isomers), the Activity (Rattus norvegicus [1]) is reported as 24%, the Activity (Rattus norvegicus [2]) is reported as 23% and the Activity (Rattus norvegicus [3]) is reported as 22%. It also gave an Activity (Rattus norvegicus [4]) of 21%, an Activity (Rattus norvegicus [5]) of 21% and an Activity [6] of 21%. The Activity [7] was 32%, the Activity [8] was 18% and the Activity [9] was 27%. The Activity [10] was 19% and the Activity [11] was 23%.

`Cc1ccc(C(=O)CNC(=O)/C=C/c2ccccc2O)cc1` gave an Activity (Rattus norvegicus [1]) of 11%, an Activity (Rattus norvegicus [2]) of 9% and an Activity (Rattus norvegicus [3]) of 10%. It also gave an Activity (Rattus norvegicus [4]) of 8% and an Activity (Rattus norvegicus [5]) of 10%.

In the case of `Cc1ccc(C(=O)CNC(=O)c2cccnc2)cc1`, the Activity (Rattus norvegicus [1]) is reported as 4%, the Activity (Rattus norvegicus [2]) is reported as 2% and the Activity (Rattus norvegicus [3]) is reported as 6%. For the same molecule, the Activity (Rattus norvegicus [4]) was 4% and the Activity (Rattus norvegicus [5]) was 6%.

`Cc1ccc(C(=O)CNC(=O)/C=C/c2ccc(O)cc2)cc1` showed an Activity (Rattus norvegicus [1]) of 22%, an Activity (Rattus norvegicus [2]) of 21% and an Activity (Rattus norvegicus [3]) of 23%. It also gave an Activity (Rattus norvegicus [4]) of 20%, an Activity (Rattus norvegicus [5]) of 19% and an Activity [6] of 17%. For the same molecule, the Activity [7] was 31%, the Activity [8] was 17% and the Activity [9] was 29%. For the same molecule, the Activity [10] was 22% and the Activity [11] was 29%.

`COc1ccc(CC(=O)NCC(=O)c2ccc(C)cc2)cc1OC` gave an Activity (Rattus norvegicus [1]) of 10%, an Activity (Rattus norvegicus [2]) of 12% and an Activity (Rattus norvegicus [3]) of 14%. The Activity (Rattus norvegicus [4]) was 14% and the Activity (Rattus norvegicus [5]) was 12%.

Molecule `Cc1ccc(C(=O)CNC(=O)Cc2cccnc2)cc1` has an Activity (Rattus norvegicus [1]) of 7%, an Activity (Rattus norvegicus [2]) of 5% and an Activity (Rattus norvegicus [3]) of 7%. For the same molecule, the Activity (Rattus norvegicus [4]) was 7% and the Activity (Rattus norvegicus [5]) was 8%.

In the case of `Cc1ccc(C(=O)CNC(=O)/C=C/c2ccc(OS(=O)(=O)c3ccc(C)cc3)cc2)cc1`, the Activity (Rattus norvegicus [1]) is reported as 7%, the Activity (Rattus norvegicus [2]) is reported as 4% and the Activity (Rattus norvegicus [3]) is reported as 9%. The Activity (Rattus norvegicus [4]) was 6% and the Activity (Rattus norvegicus [5]) was 7%.

Molecule `OC[C@@H](O)[C@@H](O)[C@H](O)[C@H](O)CO` has an Activity [9] of 45%.

Molecule `COc1cc(/C=C/C(=O)NCC(=O)c2ccc(C)cc2)ccc1O` has an Activity (Rattus norvegicus [1]) of 5%, an Activity (Rattus norvegicus [2]) of 10% and an Activity (Rattus norvegicus [3]) of 6%. It also gave an Activity (Rattus norvegicus [4]) of 10% and an Activity (Rattus norvegicus [5]) of 13%.

`Cc1ccc(C(=O)CNC(=O)c2ccc(Cl)c([N+](=O)[O-])c2)cc1` gave an Activity (Rattus norvegicus [1]) of 4%, an Activity (Rattus norvegicus [2]) of 9% and an Activity (Rattus norvegicus [3]) of 5%. The Activity (Rattus norvegicus [4]) was 9% and the Activity (Rattus norvegicus [5]) was 8%.

In the case of `Cc1ccc(C(=O)CNC(=O)CCc2cccnc2)cc1`, the Activity (Rattus norvegicus [1]) is reported as 24%, the Activity (Rattus norvegicus [2]) is reported as 22% and the Activity (Rattus norvegicus [3]) is reported as 24%. It also gave an Activity (Rattus norvegicus [4]) of 21%, an Activity (Rattus norvegicus [5]) of 20% and an Activity [6] of 24%. The Activity [7] was 31%, the Activity [8] was 19% and the Activity [9] was 33%. For the same molecule, the Activity [10] was 19% and the Activity [11] was 29%.

`Cc1ccc(C(=O)CNC(=O)/C=C/c2ccc(Cl)c(Cl)c2)cc1` gave an Activity (Rattus norvegicus [1]) of 12%, an Activity (Rattus norvegicus [2]) of 12% and an Activity (Rattus norvegicus [3]) of 12%. It also gave an Activity (Rattus norvegicus [4]) of 13% and an Activity (Rattus norvegicus [5]) of 6%.

In the case of `Cc1ccc(C(=O)CNC(=O)Cc2ccc(F)cc2)cc1`, the Activity (Rattus norvegicus [1]) is reported as 14%, the Activity (Rattus norvegicus [2]) is reported as 11% and the Activity (Rattus norvegicus [3]) is reported as 15%. The Activity (Rattus norvegicus [4]) was 19% and the Activity (Rattus norvegicus [5]) was 6%.

With `Cc1ccc(C(O)CNC(=O)/C=C/c2ccc(O)cc2)cc1` (mixture of isomers) the Activity (Rattus norvegicus [1]) was 7%, the Activity (Rattus norvegicus [2]) was 9% and the Activity (Rattus norvegicus [3]) was 9%. It also gave an Activity (Rattus norvegicus [4]) of 8% and an Activity (Rattus norvegicus [5]) of 7%.

Molecule `Cc1c(C)c2c(c(C)c1O)CC[C@@](C)(CCC[C@H](C)CCC[C@H](C)CCCC(C)C)O2` has an Activity [11] of 63%.

For `Cc1ccc(C(O)CNC(=O)/C=C/c2ccc(Cl)c(Cl)c2)cc1` (racemic), the Activity (Rattus norvegicus [1]) was 16%, the Activity (Rattus norvegicus [2]) was 14% and the Activity (Rattus norvegicus [3]) was 13%. The Activity (Rattus norvegicus [4]) was 15% and the Activity (Rattus norvegicus [5]) was 14%.

Work on `Cc1ccc(C(O)CNC(=O)c2ccc(Cl)c([N+](=O)[O-])c2)cc1` (racemic) yielded an Activity (Rattus norvegicus [1]) of 5%, an Activity (Rattus norvegicus [2]) of 11% and an Activity (Rattus norvegicus [3]) of 7%. It also gave an Activity (Rattus norvegicus [4]) of 11% and an Activity (Rattus norvegicus [5]) of 8%.

Molecule `Oc1ncnc2[nH]ncc12` has an Activity [7] of 69%.

In the case of `Cc1ccc(C(O)CNC(=O)/C=C/c2ccccc2O)cc1` (mixture of isomers), the Activity (Rattus norvegicus [1]) is reported as 8%, the Activity (Rattus norvegicus [2]) is reported as 9% and the Activity (Rattus norvegicus [3]) is reported as 7%. It also gave an Activity (Rattus norvegicus [4]) of 8% and an Activity (Rattus norvegicus [5]) of 5%.

With `COc1ccc([C@@H](O)CNC(=O)/C=C/c2ccccc2)cc1` [AEGELINE] the Activity (Rattus norvegicus [1]) was 24%, the Activity (Rattus norvegicus [2]) was 22% and the Activity (Rattus norvegicus [3]) was 23%. It also gave an Activity (Rattus norvegicus [4]) of 24%, an Activity (Rattus norvegicus [5]) of 14% and an Activity [6] of 19%. It also gave an Activity [7] of 25%, an Activity [8] of 18% and an Activity [9] of 22%.

Source: ChEMBL document CHEMBL1909603, “Synthesis of novel N-(2-hydroxy-2-p-tolylethyl)-amide and N-(2-oxo-2-p-tolylethyl)-amide derivatives and their antidyslipidemic and antioxidant activity” (2011)
